Among the data in PubChem BioAssay AID623954 (The Scripps Research Institute Molecular Screening Center, 2012) are fold reduction of recombinant frequency values, retold here.

Molecules are shown by their SMILES. The source made the active and inactive calls.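 Rule for the calls: active = recombinant frequency cut at least fourfold versus the solvent-only control; inactive = reduction in recombinant frequency below fourfold.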

This assay deals with E. coli recBCD-deletion with H. pylori AddAB/RecA, Hfr recombination, colony count. Put plainly: recombination inhibition in AddAB/RecA E. coli, late-stage follow-up, counter-screen for AddAB inhibitor project, colony formation, p(addAB), p(recA), 100 µM (AID 623954). As to conditions: at 100 µM; active compounds read high. Put shortly:
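System: E. coli ΔrecBCD recipient carrying H. pylori addAB, recA plasmids / Probe or stimulus: HfrH E. coli donor mixed 1:10 with recipient / Technique: differential plating counting His+ StrR recombinant colonies / Evaluation: viability-adjusted fold reduction of recombinant frequency versus DMSO / Benchmarks: DMSO-treated culture / Repeats: duplicate experiments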
For orientation: A counterscreen serves to expose hits that act by an unwanted route or on another target.
On to `CCn1cc(C(=O)O)c(=O)c2cc(F)c(N3CCN(C(=S)Nc4cccc(C(F)(F)F)c4)CC3)cc21`, for which the fold reduction of recombinant frequency was 8.
For the molecule `N#Cc1c(NC(=O)c2ccc([N+](=O)[O-])o2)sc2c1CCC2`, the fold reduction of recombinant frequency was 20.
Then `CNC(=O)c1c(NC(=O)c2nc(SCc3ccccc3)ncc2Cl)sc2c1CCCC2`, with 2 (inactive).
